Reference: ChEMBL document CHEMBL3085627 (J Med Chem, 2013)

Key:
D(2) dopamine receptor [1] = target: T1, D(2) dopamine receptor (Homo sapiens, UniProt P14416); test: Agonist activity at human dopamine D2L receptor expressed in CHO […] assessed as inhibition of forskolin-stimulated cAMP production after 30 mins by Alphascreen assay; type: functional, cell-based
Summary of the method: (§1)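 Concentration-response curves are fitted to the operational model of agonism to derive functional affinity (pKA) and efficacy (τ). The transduction coefficient log(τ/KA) is calculated per pathway, and bias is expressed as ΔΔlog(τ/KA). Statistical comparison uses Student's t-test.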

D(2) dopamine receptor [2] = target: T1, D(2) dopamine receptor; test: Displacement of [3H]-spiperone from human dopamine D2L receptor expressed in CHO cell membranes after 3 hrs by liquid scintillation counting analysis
Summary of the method: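 Competition against the radiolabeled antagonist [3H]spiperone at human D2L receptor in FlpIn CHO cell membranes. Affinity is reported as Ki.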

D(2) dopamine receptor [3] = target: T1, D(2) dopamine receptor; test: Agonist activity at human dopamine D2L receptor expressed in CHO […] assessed as phosphorylation of ERK1/2 by Alphascreen assay; type: cell-based; summary of the method: as §1
D(2) dopamine receptor [4] = target: T1, D(2) dopamine receptor; conditions: CHO

T1 sequence (P14416 whole entry): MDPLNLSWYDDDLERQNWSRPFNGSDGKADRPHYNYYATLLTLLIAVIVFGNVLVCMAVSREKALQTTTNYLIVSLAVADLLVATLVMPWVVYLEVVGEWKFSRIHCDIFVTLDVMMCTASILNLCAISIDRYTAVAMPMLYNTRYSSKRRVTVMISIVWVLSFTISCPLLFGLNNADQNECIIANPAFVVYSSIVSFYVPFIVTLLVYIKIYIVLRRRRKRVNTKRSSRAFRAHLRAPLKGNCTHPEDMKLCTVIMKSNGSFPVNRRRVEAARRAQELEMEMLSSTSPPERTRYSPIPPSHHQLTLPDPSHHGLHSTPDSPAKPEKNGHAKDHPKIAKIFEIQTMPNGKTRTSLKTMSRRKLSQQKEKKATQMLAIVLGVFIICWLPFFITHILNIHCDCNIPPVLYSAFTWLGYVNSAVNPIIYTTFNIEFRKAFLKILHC

Structure (SMILES)	pKA (D(2) dopamine receptor [1])	Ki (D(2) dopamine receptor [2]) [nM]	pKA (D(2) dopamine receptor [3])	KiH (D(2) dopamine receptor [4]) [nM]	KiL (D(2) dopamine receptor [4]) [µM]
O=C(N[C@H]1CC[C@H](CCN2CCc3ccccc3C2)CC1)Oc1ccccc1	5.67	912	–	–	–
CC(C)(C)OC(=O)N[C@H]1CC[C@H](CCN2CCc3ccc(C#N)cc3C2)CC1	6.81	2240	–	–	–
CC(C)(C)OC(=O)NC[C@H]1CC[C@H](CN2CCc3ccccc3C2)CC1	6.82	1150	6.69	–	–
CC(C)(C)OC(=O)N[C@H]1CC[C@H](CCN2CCN(c3cccc(Cl)c3Cl)CC2)CC1	7.11	–	7.51	–	–
NCCc1ccc(O)c(O)c1	–	–	–	58	3.42
CC(C)(C)OC(=O)N[C@H]1CC[C@@H](CCN2CCc3ccccc3C2)CC1	7.34	–	–	–	–
CC(=O)N[C@H]1CC[C@H](CCN2CCc3ccc(C#N)cc3C2)CC1	–	23.4	–	–	–
CC(C)(C)OC(=O)N[C@H]1CC[C@H](CCN2CCc3ccc([N+](=O)[O-])cc3C2)CC1	–	380	–	–	–
CC(C)(C)OC(=O)N[C@H]1CC[C@H](CCN2CCCN(c3cccc(Cl)c3Cl)CC2)CC1	–	10.5	–	–	–
CCOC(=O)N[C@H]1CC[C@H](CCN2CCc3ccccc3C2)CC1	7.23	–	–	–	–
CC(C)(C)OC(=O)N[C@H]1CC[C@H](CN2CCN(c3cccc(Cl)c3Cl)CC2)CC1	6.27	309	5.43	–	–
CC(C)(C)OC(=O)NC[C@H]1CC[C@H](CN2CCN(c3cccc(Cl)c3Cl)CC2)CC1	6.95	148	6.86	–	–
CC(C)(C)OC(=O)N[C@H]1CC[C@H](CN2CCc3ccccc3C2)CC1	7.18	355	7.48	–	–
CC(C)(C)OC(=O)Nc1ccc(CCN2CCc3ccccc3C2)cc1	5.95	550	–	–	–
CN(C)C(=O)N[C@H]1CC[C@H](CCN2CCN(c3cccc(Cl)c3Cl)CC2)CC1	–	–	7.61	–	–
CC(C)(C)NC(=O)N[C@H]1CC[C@H](CCN2CCc3ccccc3C2)CC1	6.72	245	–	–	–
CC(C)COC(=O)N[C@H]1CC[C@H](CCN2CCc3ccccc3C2)CC1	6.05	5250	–	–	–
CC(=O)N[C@H]1CC[C@H](CCN2CCc3ccccc3C2)CC1	6.85	–	–	–	–
CN(C)C(=O)N[C@H]1CC[C@@H](CCN2CCc3ccccc3C2)CC1	6.96	–	–	–	–
CC(C)(C)OC(=O)N[C@H]1CC[C@H](CCN2CCc3ccccc3C2)CC1	6.45	–	7.1	–	–
CN(C)C(=O)N[C@H]1CC[C@H](CCN2CCc3ccccc3C2)CC1	7.19	–	–	–	–
CC(C)(C)OC(=O)N[C@H]1CC[C@@H](CCN2CCN(c3cccc(Cl)c3Cl)CC2)CC1	6.73	–	6.79	–	–
CN(C)C(=O)NC[C@H]1CC[C@H](CN2CCN(c3cccc(Cl)c3Cl)CC2)CC1	6.92	42.7	7.56	–	–
CC(C)OC(=O)N[C@H]1CC[C@H](CCN2CCc3ccccc3C2)CC1	6.3	1480	–	–	–
